This is an account of results in PMC3841333 (Theranostics, 2013).

The test system of one test is integrin αvβ3. Nature of the test: ^99mTc-3P-RGD2 SPECT/CT tumor uptake during linifanib therapy, MDA-MB-435 model. The test is classed as in vivo, athymic nude mice. In a few lines: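 Size-matched groups (n = 5; mean tumor 180 ± 90 mm3) of female nude mice with fat-pad MDA-MB-435 tumors received vehicle (0.15% HPMC, 2% ethanol, 5% Tween 80, 20% PEG400, 73% saline) or test compound at 12.5 mg/kg orally twice daily (>8 h apart) from day 0. Radiotracer (>95% radiochemical purity, in saline) was given i.v. Multi-pinhole SPECT/CT on days -1, 1, 4 and 11 was quantified as %ID and %ID/cm3.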

The next test concerns MDA-MB-435 tumors. As to the kind of experiment: Tumor immunohistochemistry. Type of test: in vivo, athymic nude mice. An outline of the steps: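 Fat-pad MDA-MB-435 tumors came from mice given vehicle or oral test compound (12.5 mg/kg twice daily) and were harvested on days -1, 1, 4 and 11. Frozen 5 μm OCT sections were fixed in ice-cold acetone (10 min) and blocked in 10% goat serum (30 min). They were stained 1 h with hamster anti-integrin β3 and rat anti-CD31 (1:100), then Cy3/FITC secondaries (1:100), and read by fluorescence microscopy. H&E sections were examined for blood vessels.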

Another test has as its system U87MG gliomas. Conditions: xenografted U87MG model; cited from earlier work.
The test system of the next test is PC-3 prostate tumors. Conditions: xenografted PC-3 model; cited from earlier work.
Test [1] relates to pre-clinical tumor models. Conditions: variety of pre-clinical tumor models; cited from earlier work.
Test [2] relates to VEGF and PDGF receptor families. Particulars: in vitro; cited from earlier work.
The next test has as its system tumor. Conditions: 2 days after sunitinib therapy; cited from earlier work.
Another test has as its system tumors. Particulars: cited from earlier work.
A further test relates to integrin αvβ3 and αvβ5. Conditions: low concentrations; cited from earlier work.
[3] abbreviates: 12.5 mg/kg orally twice daily, as early as 24 h, SPECT/CT quantification, n = 5.

Take `Cc1ccc(F)c(NC(=O)Nc2ccc(-c3cccc4[nH]nc(N)c34)cc2)c1` [linifanib]: in the test with integrin αvβ3 (setting [3]), the “%ID tumor uptake of ^99mTc-3P-RGD2 in linifanib-treated group” value is recorded as “dramatic reduction” and the “%ID/cm^3 tumor uptake of ^99mTc-3P-RGD2 in linifanib-treated group” value is given as “dramatic reduction”. Besides, in the test on integrin αvβ3 (over the next 10 days after the first 24 h of linifanib therapy), the “tumor uptake (%ID and %ID/g) of ^99mTc-3P-RGD2 in linifanib-treated group” value is recorded as “steady tumor uptake reduction”. In addition, the blood vessel density result with MDA-MB-435 tumors (H&E staining of tumor slices, within 24 h after initiation of linifanib therapy) is recorded as “dramatically reduced”. Moreover, the “integrin αvβ3 on neovasculature” value in the test on MDA-MB-435 tumors (IHC staining of tumor slices, after 24 h of linifanib therapy) was “disappeared almost completely”. Moreover, in the test with MDA-MB-435 tumors (IHC staining of tumor slices, during the 11-day period of linifanib therapy), the “tumor cell integrin αvβ3 expression level” value is recorded as “decreased steadily”. In addition, in the test on U87MG gliomas, the “tumor uptake (%ID and %ID/cm^3) and T/M ratios of ^99mTc-3P-RGD2 after linifanib treatment” value is reported as “significant decrease”. Also, in the test on PC-3 prostate tumors, the “tumor volume or tumor uptake of ^99mTc-3P-RGD2 after linifanib treatment” value is “no significant changes”. Besides, the “effect on tumors in vivo” value in test [1] is “pronounced regression of tumors”. Moreover, the “phosphorylation of members of VEGF and PDGF receptor families” value in test [2] is given as “inhibit the phosphorylation”.
`CCN(CC)CCNC(=O)c1c(C)[nH]c(/C=C2\C(=O)Nc3ccc(F)cc32)c1C` [sunitinib]: in the test with tumor, the “tumor uptake of [^18F]AH111585 after sunitinib therapy” value is on record as “significantly reduced”.
Regarding `Cc1nc(Nc2ncc(C(=O)Nc3c(C)cccc3Cl)s2)cc(N2CCN(CCO)CC2)n1` [dasatinib], the “uptake of ^64Cu-DOTA-RGD in the treated tumors” value in the test on tumors was “significantly reduce”.
On to Cilengitide, for which the “effect on tumor growth and angiogenesis” value with integrin αvβ3 and αvβ5 was “stimulate tumor growth and angiogenesis”.
